Screens (PubChem BioAssay)
Pf Dd2 inh: P. falciparum Dd2 growth inhibition | AID 1159554 | 2.3% of 94,000 active | activity change, % at 10 µM | SYBR Green, 72 h; stronger effect = lower value; in the data active = activity change below about -80%
IDH1 mut inh: IDH1 R132H (human) inhibition. IDH1 R132H reductase, diaphorase/resazurin fluorescence, 60 min. 0.18% of 70,000 active. inhibition, % at 10 µM. O75874; in the data active = inhibition above about 34%;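 note: 0% = DMSO and 100% = no enzyme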
Target sequence (O75874 whole entry R132H): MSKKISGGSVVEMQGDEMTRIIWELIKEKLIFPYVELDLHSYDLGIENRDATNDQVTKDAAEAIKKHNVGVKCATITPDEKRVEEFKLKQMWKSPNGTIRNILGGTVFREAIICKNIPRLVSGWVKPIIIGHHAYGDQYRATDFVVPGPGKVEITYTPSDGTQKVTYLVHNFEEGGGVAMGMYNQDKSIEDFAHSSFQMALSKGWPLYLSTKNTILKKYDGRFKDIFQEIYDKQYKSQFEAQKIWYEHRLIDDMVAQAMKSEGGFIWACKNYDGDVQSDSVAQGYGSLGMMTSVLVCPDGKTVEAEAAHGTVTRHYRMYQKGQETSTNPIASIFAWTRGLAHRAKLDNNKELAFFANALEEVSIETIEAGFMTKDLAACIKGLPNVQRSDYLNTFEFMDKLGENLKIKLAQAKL
T cruzi growth: T. cruzi proliferation inhibition. T. cruzi beta-gal in NIH3T3, GalScreen luminescence, 90 h. inhibition, % at 8.34 µM. 5.9% of 77,000 active. AID 624255;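 active = mean inhibition above about 93%, with at least 55% of replicates each passing it, limit read from the data, passing the limit was not always enough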
KDM4C inh: blocks human GASC-1 (KDM4C) demethylase activity; Q9H3R0; GST-KDM4C 2-372, H3K9me3 peptide, LANCE TR-FRET; inhibition, % at 12.5 µM; 0.15% of 96,000 active;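 active = mean replicate inhibition above about 25%, with at least 55% of replicates also reaching it, limit read from the data, passing the limit was not always enough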
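Assay system: GST-GASC-1 enzyme fragment 2-372 | Amount: 10 nM enzyme | Medium: HEPES buffer, pH 7.5, plus ascorbate | Reagent: H3K9me3 peptide substrate, Fe(II), 2-oxoglutarate | Doses: Single-point compound screen | Incubation: 30 min demethylation and 1 h detection at room temperature | Measured by: LANCE TR-FRET, excitation 340 nm, emissions 618 and 671 nm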
An asterisk follows results filed as active; ? = inconclusive; . = no result shown. Shown are actives, neighbours in structure and some others; about 5.8% of the full set was active somewhere.

SMILES	Pf Dd2 inh	IDH1 mut inh	T cruzi growth	KDM4C inh
COc1ccc(S(=O)(=O)Nc2ccc3c(c2)C(=O)N([C@H](C)CO)C[C@@H](C)[C@@H](CN(C)S(=O)(=O)c2ccc(OC)cc2)OCCCC[C@H](C)O3)cc1	-61	1	52	0
COc1ccc2c3c([nH]c2c1)[C@H](CO)N(Cc1cccc(F)c1)CC31CN(CC2CC2)C1	-85*	.	.	0
C[C@H](CO)N1C[C@H](C)[C@H](CN(C)C(=O)Cc2ccncc2)Oc2cc(C#CC3CCCCC3)ccc2S1(=O)=O	-86*	?	86	-2
C[C@H]1CN([C@@H](C)CO)C(=O)c2cccc(NC(=O)c3ccc(-c4nccs4)cc3)c2O[C@H]1CN(C)C(=O)Nc1ccc(C(F)(F)F)cc1	-45	.	95	-3
Cc1cccc(-c2ccc([C@H]3[C@H]4CN(S(=O)(=O)c5cccc(C)c5)CCCCN4[C@H]3CO)cc2)c1	-86*	.	64	0
C[C@@H]1CCCCO[C@@H](CN(C)Cc2ccc(Cl)c(Cl)c2)[C@H](C)CN([C@H](C)CO)C(=O)c2cc(NC(=O)C3CCCCC3)ccc2O1	-83*	0	84	2
CCCC#Cc1cnc2c(c1)C(=O)N([C@H](C)CO)C[C@@H](C)[C@H](CN(C)C(=O)Nc1cc(F)ccc1F)O2	-81*	0	54	8
C[C@H](CO)N1C[C@H](C)[C@H](CN(C)S(=O)(=O)c2cccs2)Oc2ccc(NC(=O)Cc3cn(C)c4ccccc34)cc2C1=O	-86*	-1	88	-1
CCCN(C)C[C@H]1OCCCC[C@@H](C)Oc2ccc(NC(=O)c3ccncc3)cc2C(=O)N([C@@H](C)CO)C[C@H]1C	-88*	.	52	-1
Cc1ccc(S(=O)(=O)Nc2ccc3c(c2)CC(=O)N([C@@H](C)CO)C[C@@H](C)[C@@H](CN(C)Cc2ccc(C(=O)Nc4ccccc4N)cc2)O3)cc1	-88*	0	67	-2
COc1ccc2c3c([nH]c2c1)[C@@H](CO)N(Cc1cccc(F)c1)CC31CCN(CC2CC2)CC1	-80*	.	.	0
CCCN(C)C[C@H]1OCCCC[C@@H](C)Oc2ccc(NC(=O)Cc3ccccc3)cc2C(=O)N([C@H](C)CO)C[C@H]1C	-44	0	92	0
C[C@@H]1CN([C@H](C)CO)C(=O)c2cc(NC(=O)Nc3cccc4ccccc34)ccc2O[C@@H](C)CCCCO[C@H]1CN(C)Cc1ccc2c(c1)OCO2	-87*	-1	76	-1
C[C@@H]1CN([C@@H](C)CO)C(=O)c2cccc(NC(=O)Nc3cccc4ccccc34)c2O[C@@H]1CN(C)Cc1ccc(C(=O)Nc2ccccc2N)cc1	-92*	.	.	-2
CS(=O)(=O)N(CC(=O)Nc1ccc(Br)cc1)c1ccc(Cl)c(C(F)(F)F)c1	.	0	.	.
COc1cccc(S(=O)(=O)N2C[C@@H](O)COC[C@@H]3O[C@@H](CC(=O)N4CCOCC4)CC[C@H]32)c1	5	.	8	1
COc1ccc2c3c(n(C)c2c1)[C@H](CO)N(C(=O)C1CC1)CC31CCN(C)CC1	-86*	.	.	-1
C[C@@H]1CN([C@@H](C)CO)C(=O)Cc2cc(NC(=O)Nc3ccc(C(F)(F)F)cc3)ccc2O[C@@H]1CN(C)CC1CC1	-83*	.	70	-3
COc1cccc(C#Cc2ccc([C@H]3[C@@H](CO)N(C(=O)C4CCCC4)[C@H]3C#N)cc2)c1	-94*	.	.	-2
N#Cc1cccc(-c2ccc([C@@H]3[C@@H]4CN(S(=O)(=O)c5ccc(-c6ccccc6)cc5)C[C@H]3N4)cc2)c1	-72	.	.	-59
O=C(CSc1nnc(-c2ccncc2)n1-c1ccccc1)Nc1c(Cl)cccc1Cl	.	0	.	.
CCCNC(=O)C[C@@H]1C[C@H]2c3cc(NC(=O)CC4CC4)ccc3O[C@H]2[C@H](CO)O1	-1	?	-50	41*
COc1ccc(-n2c(SCC(=O)Nc3cc(NC(C)=O)ccc3OC)nc3ccccc3c2=O)cc1	.	0	.	.
COc1ccccc1C1C(C(=O)c2sc(C)nc2C)C(=O)C(=O)N1CCCN1CCOCC1 (stereo not given)	.	0	.	.
COc1ccccc1NC(=O)N1CCCCN2[C@H](C1)[C@@H](c1ccc(-c3cccc(C)c3)cc1)[C@@H]2CO	-67	.	77	-1
SMILES	Pf Dd2 inh	IDH1 mut inh	T cruzi growth	KDM4C inh
C[C@H](CO)N1C[C@H](C)[C@@H](CN(C)S(=O)(=O)c2ccccc2)Oc2ccc(NC(=O)Cc3cn(C)c4ccccc34)cc2C1=O	-87*	-21	29	.
COCC(=O)N1[C@H](C#N)[C@@H](c2ccccc2-c2ccccc2)[C@@H]1CO	3	.	.	-1
O=C(Nc1cc(F)ccc1F)N1CCCCN2[C@H](C1)[C@H](c1ccc(-c3ccncc3)cc1)[C@@H]2CO	0	.	85	0
CNC[C@@H]1OCCCC[C@H](C)Oc2ccc(NS(=O)(=O)c3ccc(C)cc3)cc2C(=O)N([C@@H](C)CO)C[C@H]1C	23	.	78	-1
O=C(O)C[C@@H]1C[C@@H]2c3cc(NS(=O)(=O)c4ccccc4)ccc3O[C@@H]2[C@H](CO)O1	-94*	.	.	1
C[C@@H]1CCCCO[C@@H](CN(C)S(=O)(=O)c2ccc(Cl)cc2)[C@@H](C)CN([C@@H](C)CO)C(=O)c2cc(NC(=O)Nc3ccc(C(F)(F)F)cc3)ccc2O1	-83*	.	55	-2
C[C@@H]1CCCCO[C@H](CN(C)C(=O)Nc2ccc(F)cc2)[C@H](C)CN([C@H](C)CO)C(=O)c2cc(NS(=O)(=O)c3ccccc3)ccc2O1	-91*	1	60	0
COc1ccc(S(=O)(=O)N(C)C[C@@H]2OCCCC[C@@H](C)Oc3ccc(NC(=O)Nc4ccc(C(F)(F)F)cc4)cc3C(=O)N([C@@H](C)CO)C[C@@H]2C)cc1	-88*	.	85	-1
C[C@@H]1CN([C@H](C)CO)C(=O)c2cc(NC(=O)c3ccncc3)ccc2O[C@@H](C)CCCCO[C@@H]1CN(C)C(=O)Nc1cccc2ccccc12	-90*	2	.	0
N#Cc1sc2c(c1OC(=O)c1cccs1)c(=O)n(-c1ccccc1)c(=S)n2-c1ccccc1	.	1	.	.
O=C(NCCCn1ccnc1)c1ccccc1I	.	14	.	.
CCCN(C)C[C@H]1OCCCC[C@@H](C)Oc2ccc(NC(=O)Cc3ccccc3)cc2C(=O)N([C@@H](C)CO)C[C@H]1C	-86*	-2	23	-1
CSc1nc(N)nc(SCC(=O)c2ccc(Cl)s2)c1C#N	.	0	.	.
Nc1ccc(-c2nnc(SCC(=O)Nc3ccc(Br)cc3F)n2-c2ccccc2)cc1	.	1	.	.
COc1ccc(S(=O)(=O)N(C)C[C@@H]2OCCCC[C@@H](C)Oc3ccc(NC(=O)Nc4ccc(C(F)(F)F)cc4)cc3C(=O)N([C@@H](C)CO)C[C@H]2C)cc1	-75	.	90	0
Cc1ccccc1NC(=O)COc1ccc(N2CC(C(N)=O)CC2=O)cc1 (stereo not given)	.	0	.	.
CS(=O)(=O)N1[C@H](C#N)[C@H](c2ccc(C#CC3CCCCC3)cc2)[C@H]1CO	-20	.	99*	-2
COc1ccc(S(=O)(=O)N2CC[C@@H]3[C@H]2c2cc(-c4ccccc4F)ccc2N(C)[C@H]3CO)cc1	-22	.	56	-9
